# According to ChEMBL document CHEMBL1123133, “1H-2-Benzopyran-1-one derivatives, microbial products with pharmacological activity. Conversion into orally active derivatives with antiinflammatory and antiulcer activities” (J Med Chem, 1985):
# How the values were obtained:
# [1] = Acute toxicity evaluated as oral lethal dose in rat; assay type: organism-based; conditions: in vivo
# Procedure, shortened: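 Oral dosing of male Wistar rats (120-140 g), given as HCl salt; LD50 derived from mortality over 7 days.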
# [2] = system: Rattus norvegicus; assay: Gastroprotective activity as % protection against stress ulcers in 5 rats after an oral dose of 50 mg/kg; assay type: functional
# Procedure, shortened: (§1)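 Stress ulcer by restraint and water immersion: male Wistar rats (160–180 g), fasted 24 h, given test compound po or ip as HCl salt in aqueous glycerin/HCO-60 formulation (1/12/0.05 by weight). Vehicle-only controls. After 1 h, restrained in net cage and immersed in 21 °C water for 6 h. Percent ulcer inhibition calculated; five rats per dose.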
# [3] = system: Rattus norvegicus; assay: Gastroprotective activity as % protection against stress ulcers in 5 rats after an oral dose of 25 mg/kg; assay type: functional; procedure, shortened: as §1
# [4] = system: Rattus norvegicus; assay: Concentration 5c detected in blood of rat 3 hr after an oral dose of 200 mg/kg of the compound; assay type: ADME, organism-based; design: dose 200 mg/kg, route oral; conditions: in vivo
# Procedure, shortened: (§2)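 Male Wistar rats (120–160 g, 5–7 per group) fasted 24 h, then given 200 mg/kg orally as the HCl salt in a glycerin/HCO-60 formulation (drug/glycerin/HCO-60 1/12/0.05 by weight) in aqueous solution. At 1 or 3 h, jugular blood was citrated and plasma was ethanol-deproteinized, then analysed by reverse-phase HPLC at 254 nm. Values were recovery-corrected from blood spiked at 50 μg/mL and are means of 6–7 rats.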
# [5] = system: Rattus norvegicus; assay: Antiinflammatory activity evaluated as Minimum effective oral dose that inhibits adjuvant arthritis in rats; assay type: functional
# Procedure, shortened: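 Adjuvant arthritis: male Sprague-Dawley rats (180–200 g), 8–10 per group, injected in right hind paw with Mycobacterium butyricum powder in corn oil (0.6 mg/0.1 mL). Oral dosing started 1 h after adjuvant, then daily for 18 days; observed 28 days. Minimum effective dose recorded.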
# [6] = system: Rattus norvegicus; assay: Concentration 5c detected in blood of rat 1 hr after an oral dose of 200 mg/kg of the compound; assay type: ADME, organism-based; design: dose 200 mg/kg, route oral; conditions: in vivo; procedure, shortened: as §2
# [7] = system: Rattus norvegicus; assay: Gastroprotective activity as % protection against stress ulcers in 5 rats after an oral dose of 100 mg/kg; assay type: functional; procedure, shortened: as §1
# [8] = system: Rattus norvegicus; assay: Antiinflammatory activity evaluated as Minimum effective oral dose that inhibits carrageenan paw edema in rat; assay type: functional
# [9] = system: Rattus norvegicus; assay: Antiinflammatory activity evaluated as Minimum effective oral dose that inhibits bradykinin paw edema in rat; assay type: functional
# [10] = system: Rattus norvegicus; assay: Gastroprotective activity as % protection against stress ulcers in 5 rats after an oral dose of 12.5 mg/kg; assay type: functional; procedure, shortened: as §1
# [11] = Lipid solubility measured as chloroform-water partition coefficient; assay type: physicochemical
# Procedure, shortened: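 Partition between chloroform and 10 mM phosphate buffer pH 7.5 (1:1 volume); drug at 1 mg/mL initially in aqueous phase, shaken 20 min at 20 °C, centrifuged, both phases quantified by HPLC. HCl salts used.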
# [12] = system: Rattus norvegicus; assay: Concentration 6c detected in blood of rat 1 hr after an oral dose of 200 mg/kg of the compound; assay type: ADME, organism-based; design: dose 200 mg/kg, route oral; conditions: in vivo; procedure, shortened: as §2
# [13] = Solubility in water, tested as a HCl salt; assay type: physicochemical; conditions: read-out: S
# Procedure, shortened: (§3)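 HCl salts suspended in excess in water or 10 mM phosphate buffer pH 7.5, sonicated 10 min at 20 °C to saturation, centrifuged; supernatant quantified by HPLC.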
# [14] = system: Cavia porcellus; assay: Antiinflammatory activity evaluated as Minimum effective oral dose that inhibits dextran UV erythema in guinea pig; assay type: functional
# [15] = system: Rattus norvegicus; assay: Gastroprotective activity as % protection against stress ulcers in 5 rats after an intraperitoneal dose of 25 mg/kg; assay type: functional; procedure, shortened: as §1
# [16] = system: Rattus norvegicus; assay: Gastroprotective activity as % protection against stress ulcers in 5 rats after an intraperitoneal dose of 12.5 mg/kg; assay type: functional; procedure, shortened: as §1
# [17] = Solubility in phosphate buffer, tested as a HCl salt; assay type: physicochemical; procedure, shortened: as §3
# [18] = system: Rattus norvegicus; assay: Concentration 6c detected in blood of rat 3 hr after an oral dose of 200 mg/kg of the compound; assay type: ADME, organism-based; design: dose 200 mg/kg, route oral; conditions: in vivo; procedure, shortened: as §2
# [19] = system: Rattus norvegicus; assay: Gastroprotective activity as % protection against stress ulcers in 5 rats after an intraperitoneal dose of 50 mg/kg; assay type: functional; procedure, shortened: as §1
# [20] = system: Rattus norvegicus; assay: Antiinflammatory activity evaluated as Minimum effective oral dose that inhibits dextran paw edema in rat; assay type: functional
# [21] = system: Rattus norvegicus; assay: % recovery of the compound, compound 1 and compound 6a from whole blood of 7 wistar rats after an oral dose of the compound; assay type: ADME, organism-based; conditions: in vivo
# [22] = system: Rattus norvegicus; assay: Concentration 5b detected in blood of rat 1 hr after an oral dose of 200 mg/kg of the compound; assay type: ADME, organism-based; design: dose 200 mg/kg, route oral; conditions: in vivo
# Procedure, shortened: (§4)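 Male Wistar rats (120–160 g), 5–7 per group, fasted 24 h, given 200 mg/kg orally as aqueous HCl salt formulation (drug/glycerin/HCO-60 1/12/0.05 by weight). Jugular blood taken under ether at 1 or 3 h into citric acid; plasma deproteinized with ethanol (acetone for 5d) and analysed by C18 HPLC at 254 nm. Values recovery-corrected, mean of 6–7 rats.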
# [23] = system: Rattus norvegicus; assay: Concentration 5b detected in blood of rat 3 hr after an oral dose of 200 mg/kg of the compound; assay type: ADME, organism-based; design: dose 200 mg/kg, route oral; conditions: in vivo; procedure, shortened: as §4
# [24] = system: Rattus norvegicus; assay: Concentration 5d detected in blood of rat 3 hr after an oral dose of 200 mg/kg of the compound; assay type: ADME, organism-based; design: dose 200 mg/kg, route oral; conditions: in vivo; procedure, shortened: as §4
# [25] = system: Rattus norvegicus; assay: Concentration 6d detected in blood of rat 1 hr after an oral dose of 200 mg/kg of the compound; assay type: ADME, organism-based; design: dose 200 mg/kg, route oral; conditions: in vivo; procedure, shortened: as §4
# [26] = system: Rattus norvegicus; assay: Concentration 6d detected in blood of rat 3 hr after an oral dose of 200 mg/kg of the compound; assay type: ADME, organism-based; design: dose 200 mg/kg, route oral; conditions: in vivo; procedure, shortened: as §4
# [27] = system: Rattus norvegicus; assay: Concentration 1 detected in blood of rat 3 hr after an oral dose of 200 mg/kg; ND is Not Detected.; assay type: ADME, organism-based; design: dose 200 mg/kg, route oral; conditions: in vivo; procedure, shortened: as §4
# [28] = system: Rattus norvegicus; assay: Concentration 5d detected in blood of rat 1 hr after an oral dose of 200 mg/kg of the compound; assay type: ADME, organism-based; design: dose 200 mg/kg, route oral; conditions: in vivo; procedure, shortened: as §4
# [29] = system: Rattus norvegicus; assay: % recovery from whole blood of 7 wistar rats after an oral dose of the compound; assay type: ADME, organism-based; conditions: in vivo
# [30] = system: Rattus norvegicus; assay: Concentration 1 detected in blood of rat 1 hr after an oral dose of 200 mg/kg of the compound; ND is Not Detected.; assay type: ADME, organism-based; design: dose 200 mg/kg, route oral; conditions: in vivo; procedure, shortened: as §4
# [31] = system: Rattus norvegicus; assay: Concentration detected in blood of rat 3 hr after an oral dose of 200 mg/kg; ND is Not Detected; assay type: ADME, organism-based; design: dose 200 mg/kg, route oral; conditions: in vivo; procedure, shortened: as §4
# [32] = system: Rattus norvegicus; assay: Concentration 6a detected in blood of rat 3 hr after an oral dose of 200 mg/kg of the compound; assay type: ADME, organism-based; design: dose 200 mg/kg, route oral; conditions: in vivo; procedure, shortened: as §4
# [33] = system: Rattus norvegicus; assay: Concentration 5a detected in blood of rat 1 hr after an oral dose of 200 mg/kg of the compound; assay type: ADME, organism-based; design: dose 200 mg/kg, route oral; conditions: in vivo; procedure, shortened: as §4
# [34] = system: Rattus norvegicus; assay: % recovery 1 and compound 6a from whole blood of 7 wistar rats after an oral dose of the compound; assay type: ADME, organism-based; conditions: in vivo
# [35] = system: Rattus norvegicus; assay: Concentration 6a detected in blood of rat 1 hr after an oral dose of 200 mg/kg of the compound; assay type: ADME, organism-based; design: dose 200 mg/kg, route oral; conditions: in vivo; procedure, shortened: as §4
# [36] = system: Rattus norvegicus; assay: Concentration 5a detected in blood of rat 3 hr after an oral dose of 200 mg/kg of the compound; assay type: ADME, organism-based; design: dose 200 mg/kg, route oral; conditions: in vivo; procedure, shortened: as §4
Structure (SMILES),P [11],LD50 [1],Protection [2],Protection [3],EDmin [5],Protection [7],ED50 [8],ED50 [9],Protection [10],solubility [13],ED50 [14],Protection [15],Protection [16],solubility [17],Protection [19],ED50 [20],Recovery [21],other results
CCCNC1CC(=O)OC1C(O)C(=O)NC(CC(C)C)C1Cc2cccc(O)c2C(=O)O1 (centres undefined),260,1080 mg/kg,94%,78%,15 mg/kg,100%,124 mg/kg,69 mg/kg,17%,> 100000 µg/mL,12 mg/kg,66%,44%,1600 µg/mL,89%,43 mg/kg,40%,Concentration [4]: 3400 ng/mL; Concentration [6]: 14200 ng/mL; Concentration [12]: 6400 ng/mL; Concentration [18]: 3400 ng/mL
CNCC(=O)O [SARCOSINE],< 0.03,,,,,,,,,,,,,,,,,
CCNC1CC(=O)OC1C(O)C(=O)NC(CC(C)C)C1Cc2cccc(O)c2C(=O)O1 (centres undefined),43,1250 mg/kg,78%,56%,20 mg/kg,89%,> 200 mg/kg,182 mg/kg,33%,> 100000 µg/mL,13 mg/kg,76%,66%,11000 µg/mL,100%,47 mg/kg,20%,Concentration [22]: 17500 ng/mL; Concentration [23]: 8300 ng/mL
CC(C)C[C@H](NC(=O)[C@@H](O)[C@@H](O)[C@@H](N)CC(=O)O)[C@@H]1Cc2cccc(O)c2C(=O)O1,,,0%,0%,,17%,,,,,,100%,78%,,94%,,,Recovery [29]: 50%; Concentration [30]: Not detected; Concentration [31]: Not detected

# Second part, led by results:
P [11],Structure (SMILES),LD50 [1],Protection [2],Protection [3],EDmin [5],Protection [7],ED50 [8],ED50 [9],Protection [10],solubility [13],ED50 [14],Protection [15],Protection [16],solubility [17],Protection [19],ED50 [20],Recovery [21],other results
1700,CCCCNC1CC(=O)OC1C(O)C(=O)NC(CC(C)C)C1Cc2cccc(O)c2C(=O)O1 (centres undefined),,66%,33%,,89%,,,17%,100000 µg/mL,,44%,,370 µg/mL,89%,,30%,Concentration [24]: 2300 ng/mL; Concentration [25]: 2000 ng/mL; Concentration [26]: 1800 ng/mL; Concentration [27]: Not detected; Concentration [28]: 2300 ng/mL
3750,CNC1CC(=O)OC1C(O)C(=O)NC(CC(C)C)C1Cc2cccc(O)c2C(=O)O1 (centres undefined),,56%,11%,,66%,,,17%,1500 µg/mL,,33%,,990 µg/mL,56%,,,Concentration [32]: 1100 ng/mL; Concentration [33]: 3800 ng/mL; Recovery [34]: 50%; Concentration [35]: 3100 ng/mL; Concentration [36]: 1200 ng/mL
